KLK7 zymogen act: proKLK7 zymogen activators, primary screen, biochemical, fluorescence intensity | Kallikrein-7 (Homo sapiens), P49862 | purified proKLK7, EDANS-DABCYL substrate fluorescence; 100% is mature enzyme control, 0% vehicle | activation, % at 7 µM | 370,000 compounds, 0.9% hits | AID 652039, 2013;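 active means activation above the mean of all tested compounds plus 3 SD, computed per campaign excluding outliers beyond control limits, cut at about 13% in these data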
RanGTP-Impb inh: inhibitors of RanGTP-importin-beta interaction, primary screen, biochemical, FRET, CFP-Ran, YFP-importin-beta, homogeneous; Ran GTPase (GTP-bound) - importin-beta complex; cell-free CFP-Ran/YFP-importin-beta FRET ratio; inhibition, % (test concentration not listed); 300,000 compounds, 1.1% hits;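 active means more than half of the replicate wells show a fall in the fluorescence ratio signal beyond about 16%, limit read from the data, passing the limit was not always enough; inconclusive means exactly half of the replicate wells pass the set limit; inactive means fewer than half of replicates pass the limit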;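 further: 0% = DMSO wells and 100% = Ran loaded with GDP instead of GTP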
Runt-SMMHC FRET: inhibitors of RUNX1 Runt–CBFb-SMMHC binding, primary screen, biochemical, FRET, Cerulean-Runt, Venus-CBFb-SMMHC, uHTS; 220,000 compounds, 0.74% hits; Cerulean-Runt/Venus-CBFb-SMMHC FRET ratio 530/480, 1 h; Runt-related transcription factor 1 (Homo sapiens) + Core-binding factor subunit beta …; inhibition, % at 20 µM;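 active means mean inhibition across duplicate retests at 20 µM reaching about 50%, limit read from the data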;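 further: 0% = DMSO wells and 100% = wells with excess untagged CBFb-SMMHC; inhibitors lower the FRET ratio by blocking Runt binding to CBFb-SMMHC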
Target sequence (Q01196 whole entry, looked up): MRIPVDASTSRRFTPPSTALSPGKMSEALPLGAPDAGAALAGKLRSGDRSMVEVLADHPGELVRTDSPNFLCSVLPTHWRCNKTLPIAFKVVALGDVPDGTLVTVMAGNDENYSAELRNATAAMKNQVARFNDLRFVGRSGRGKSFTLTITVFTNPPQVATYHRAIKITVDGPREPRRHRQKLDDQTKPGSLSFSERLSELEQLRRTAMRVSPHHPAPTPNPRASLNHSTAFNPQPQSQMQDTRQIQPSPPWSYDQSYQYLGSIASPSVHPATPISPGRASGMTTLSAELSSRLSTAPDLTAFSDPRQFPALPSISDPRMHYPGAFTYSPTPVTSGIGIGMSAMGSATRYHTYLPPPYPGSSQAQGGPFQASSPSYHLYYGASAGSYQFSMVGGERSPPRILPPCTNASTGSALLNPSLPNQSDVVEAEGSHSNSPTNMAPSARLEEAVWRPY
Target sequence (Q13951 whole entry, looked up): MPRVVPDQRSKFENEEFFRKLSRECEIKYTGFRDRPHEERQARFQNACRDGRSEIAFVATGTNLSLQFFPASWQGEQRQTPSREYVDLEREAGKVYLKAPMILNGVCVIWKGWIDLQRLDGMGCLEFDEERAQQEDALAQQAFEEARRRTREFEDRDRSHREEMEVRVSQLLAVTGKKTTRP
MEX-5 binding: MEX-5 zinc finger RNA-binding disruptors – biochemical, C. elegans, fluorescence polarization, MLPCN library, primary screen | Zinc finger protein mex-5 (Caenorhabditis elegans), Q9XUB2 | activity score (negative = inhibition of binding), % at 10 µM | 300,000 compounds, 0.38% hits | MEX-5/FITC-TCR2 RNA binding; stronger effect = lower value;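 active means inhibition past about -25% in most replicates, and total fluorescence under double the plate's negative control median, limit read from the data; inconclusive means replicates evenly split on the limit, or fluorescence at least double controls; inactive means too little inhibition in most replicates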;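 further: 0% = DMSO and -100% = 5 µM competing unlabeled TCR2 RNA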
Runt-CBFb FRET: inhibitors of RUNX1 Runt–CBFb binding, primary screen, biochemical, FRET, Cerulean-Runt, Venus-CBFb, uHTS; 220,000 compounds, 0.46% hits; Cerulean-Runt/Venus-CBFb FRET ratio 530/480, 1 h; inhibition, % at 20 µM; Runt-related transcription factor 1 (Homo sapiens) + Core-binding factor subunit beta …; AID 1496, 2009;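 active means inhibition over about 50% at 20 µM in the single-dose screen, limit read from the data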;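 further: 0% = DMSO wells and 100% = excess unlabeled CBFb competitor control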
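Doses: 20 µM compound in 1% DMSO | Material: Cerulean-labeled Runt domain protein | Amount: Each fluorescent fusion protein 100 nM | Schedule: Two 1 h room-temperature incubations shielded from light | Measured by: FRET fluorescence | Evaluation: Loss of energy transfer signal | Controls: Unlabeled CBFb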
KLK7 act conf: proKLK7 zymogen activators, confirmation, biochemical, fluorescence intensity, triplicate. activation, % at 7 µM. purified proKLK7, EDANS-DABCYL substrate fluorescence; scaled: vehicle 0, mature enzyme 100. 3,200 compounds, 68% hits. shares compounds with KLK7 zymogen act;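 active means activation, as change over the incubation, above the mean of all tested compounds plus 3 SD, cut at about 13% in these data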
EDANS interfere: EDANS-DABCYL substrate optical interference, artefact control for kallikrein-7 zymogen activator project, biochemical, fluorescence intensity, high throughput; shares compounds with KLK7 zymogen act; AID 686952, 2013; 3,200 compounds, 80% hits; no enzyme, 4 h; solvent 0%, active enzyme control 100%; activation, % at 7 µM;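 active means activation above the all-compound mean plus 3 SD, ignoring values outside control-based bounds, cut at about 4.8% in these data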;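 further: value is the 4 h activation minus the activation read at time zero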
EDANS interf: optically interferes with EDANS-DABCYL fluorescence, kallikrein-7 activator counter-screen; shares compounds with KLK7 zymogen act; EDANS-DABCYL peptide fluorescence interference, no enzyme; EC50, µM; 250 compounds, 20% hits;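 active means compounds that raise the fluorescence signal in this interference counterscreen, with EC50 at or below 10 µM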;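 further: intact quenched peptide substrate alone read at 355 nm excitation and 520 nm emission; signal is fluorescence gain from T0 to T4 after four hours at room temperature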
Numbers without * were called inactive; ? = inconclusive; · = not tested or not shown. Compounds with a hit are over-represented: about 2.1% of the library has one in this group of screens.

SMILES | KLK7 zymogen act | RanGTP-Impb inh | Runt-SMMHC FRET | MEX-5 binding | Runt-CBFb FRET | KLK7 act conf | EDANS interfere | others
O=C(Cn1cnc2scc(-c3ccc(Br)cc3)c2c1=O)N1CCOCC1 | 0 | -2 | 2 | 2 | -1 | · | ·
COc1ccc(/C=N/NC(=O)CN2CCSCC2)c(OC)c1 | 0 | -1 | 2 | 1 | 0 | · | ·
C=CCn1c(-c2cccs2)nc2ccccc21 | 1 | · | 2 | · | 1 | · | ·
CCc1cc(-c2nnn(CCC3COCCO3)c2CC)cc(CC)c1-c1cn(CCc2c[nH]c3ccccc23)nn1 (centres undefined) | 0 | · | · | · | · | · | ·
CCNC(=O)C1CCCN(C(=O)C(c2ccccc2)c2ccccc2)CC1 (centres undefined) | 0 | · | · | · | · | · | ·
COc1cccc(Oc2c(C)oc3c(CN4CCCC4)c(O)ccc3c2=O)c1 | 75* | 1 | 3 | 1 | 2 | 74* | 78*
CCCCNc1c(N)n(CCC)c(=O)[nH]c1=O | 0 | 3 | 20 | -19 | 8 | · | ·
CSc1ccc(-c2cccc3nncn23)cc1 | 21* | · | · | · | · | 26* | 25*
COc1ccc2[nH]c(C)c(C(=O)CN3CCc4cc(OC)c(OC)cc4C3)c2c1 | 17* | -1 | 8 | -3 | 2 | 9 | 8.4*
CC(=O)CCc1c(C)c2cccc(C)c2[nH]c1=O | 1 | -4 | 2 | 1 | 1 | · | ·
CCCCc1cc(=O)oc2cc(O)cc(O)c12 | 78* | 5 | 61* | 1 | 35 | 70* | 70*
COc1ccc([C@H]2CC(=O)C=C(c3ccc(C)c(F)c3)C2)cc1 | 0 | · | · | · | · | · | ·
CCn1c(=O)c2cc(C(=O)NCCN(C)C)sc2c2ccccc21 | 35* | 0 | · | 1 | · | 0 | 6.0*
Cc1c(O)ccc2c(CN3CCN(CCO)CC3)cc(=O)oc12 | 66* | 56* | 79* | -2 | 5 | 68* | 69*
CS(=O)(=O)Nc1ccc(C2=NN(C(=O)CCCC(=O)O)C(c3cccs3)C2)cc1 (centres undefined) | 26* | -5 | · | 2 | · | 48* | 74*
COC(=O)c1ccc(Cn2c(C)c(C(=O)NCc3cccc(C(F)(F)F)c3)sc2=O)o1 | 0 | · | · | · | · | · | ·
CC1CCCC(C)N1/N=C/c1ccccc1Br (centres undefined) | -1 | 2 | · | 3 | · | · | ·
CNC(=O)c1ccc(Nc2nnc(-c3ccc(C(N)=O)cc3)c3ccccc23)cc1 | 133* | -1 | · | 1 | · | 7 | 108*
O=C(N/N=C/c1ccccc1C(=O)O)c1cccc(S(=O)(=O)N2CCCCC2)c1 | 0 | · | · | · | · | · | ·
COc1cc(C(C)=O)ccc1OCC(O)Cn1nc(C)c(C(C)=O)c1C (centres undefined) | 1 | -3 | · | 5 | · | · | ·
CN(Cc1cnc2nc(N)nc(N)c2n1)c1ccc(C(=O)NC(CCC(=O)O)C(=O)O)c2ccccc12 (centres undefined) | 19* | · | · | · | · | 2 | 3
CNc1cncc(-c2ccc(F)c(F)c2)n1 | 37* | · | · | · | · | 16* | 25*

Screening data as filed in PubChem BioAssay.
